Assay results pooled from the literature.
Each line is one published result; the experiments were not run side by side.
Organism: Staphylococcus aureus

CN[C@H](CC(C)C)C(=O)N[C@H]1C(=O)N[C@@H](CC(N)=O)C(=O)N[C@H]2C(=O)N[C@H]3C(=O)N[C@H](C(=O)N[C@H](C(=O)O)c4cc(O)cc(O)c4-c4cc3ccc4O)[C@H](O)c3ccc(c(Cl)c3)Oc3cc2cc(c3O[C@@H]2O[C@H](CO)[C@@H](O)[C@H](O)[C@H]2O[C@H]2C[C@](C)(N)[C@H](O)[C@H](C)O2)Oc2ccc(cc2Cl)[C@H]1O
MIC90 (microbial growth; MRSA; clinical isolate): 2 µg/mL

CN(C)CCCN1c2ccccc2Sc2ccc(Cl)cc21
MBC (microbial killing, broth dilution; ATCC43300; 18 h): 64 µg/mL

CNC(C)C1CCC(N)C(OC2C(N)CC(N)C(OC3OCC(C)(O)C(NC)C3O)C2O)O1 (stereo not shown)
MBC (microbial killing, broth dilution; ATCC25923; 24 h): 8 mM

CCS(=O)(=O)Oc1ccc(C=NNC(=O)CSc2nc3ccc(Cl)cc3c(=O)n2-c2ccccc2)cc1
inhibition zone (microbial growth, well diffusion; MRSA; 20 µg/mL): 2 mm

O=C(/C=C/C=C/c1ccccc1)c1ccccc1OCc1cccc(Cl)c1
inhibition zone (microbial growth, well diffusion; MTCC96; 1000 µg/mL, 18 h): 7 mm

Cc1cccc2c(=O)n(-c3ccccc3)c(SCC(=O)NN=Cc3ccc(OS(C)(=O)=O)cc3)nc12
inhibition zone (microbial growth, well diffusion; MRSA; 20 µg/mL): 2 mm

CC(=O)NC[C@H]1CN(c2ccc(N3CCOCC3)c(F)c2)C(=O)O1
MIC90 (microbial growth; MRSA; clinical isolate): 2 µg/mL

COc1ccc2cc3[n+](cc2c1OC)CCc1cc2c(cc1-3)OCO2
MIC50 (microbial growth; 24 h): 72 µM

CCS(=O)(=O)Oc1ccc(C=NNC(=O)CSc2nc3c(C)cccc3c(=O)n2-c2ccccc2)cc1
inhibition zone (microbial growth, well diffusion; MRSA; 20 µg/mL): 3 mm

CC1(C)S[C@@H]2[C@H](NC(=O)[C@H](N)c3ccccc3)C(=O)N2[C@H]1C(=O)O
MIC90 (microbial growth; MRSA; clinical isolate): > 128 µg/mL

O=C(O)c1cn(C2CC2)c2cc(N3CCNCC3)c(F)cc2c1=O
MIC90 (microbial growth, broth dilution): 3.13 µM

Nc1ccc(S(=O)(=O)Nc2ncccn2)cc1
inhibition zone (microbial growth, well diffusion; MRSA; 20 µg/mL): 2 mm

[H]/N=C(/N)N[C@H]1[C@H](O)[C@@H](O)[C@H](O[C@@H]2O[C@@H](C)[C@](O)(C=O)[C@H]2O[C@@H]2O[C@@H](CO)[C@H](O)[C@@H](O)[C@@H]2NC)[C@@H](N/C(N)=N\[H])[C@@H]1O
inhibition zone (microbial growth, well diffusion; MTCC96; 1000 µg/mL, 18 h): 24 mm

CC[C@H]1OC(=O)[C@H](C)[C@@H](O[C@H]2C[C@@](C)(OC)[C@@H](O)[C@H](C)O2)[C@H](C)[C@@H](O[C@@H]2O[C@H](C)C[C@H](N(C)C)[C@H]2O)[C@](C)(O)C[C@@H](C)/C(=N\OCOCCOC)[C@H](C)[C@@H](O)[C@]1(C)O
MIC90 (microbial growth; MSSA; clinical isolate): 64 µg/mL

O=C(/C=C/C=C/c1ccccc1)c1ccccc1OCc1ccc(Cl)c(Cl)c1
inhibition zone (microbial growth, well diffusion; MTCC96; 1000 µg/mL, 18 h): 7 mm

CCCS(=O)(=O)Oc1ccc(C=NNC(=O)CSc2nc3c(C)cccc3c(=O)n2-c2ccccc2)cc1OC
inhibition zone (microbial growth, well diffusion; MRSA; 20 µg/mL): 4 mm
